One molecule from ChEMBL document CHEMBL1240362, “Intrapulmonary pharmacokinetics of S-013420, a novel bicyclolide antibacterial, in healthy Japanese subjects” (Antimicrob Agents Chemother, 2010) can be followed below.

Series [1] can be described thus: Ratio of drug level in epithelial lining fluid to plasma in healthy human at 400 mg, po administered as single dose after 10 hrs.
For series [2], the system named is Homo sapiens. Nature of the series: Toxicity in healthy human assessed as neutrophil count in bronchoalveolar fluid at […], po administered as single dose after 12 hrs. The class given is organism-based, Lung. Also on record: route oral. As to conditions: in vivo. The method, boiled down: (§1)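 Healthy Japanese male never-smokers, aged 20 to 45 years with normal BMI, got one open-label oral 400 mg suspension dose. Four subjects per time group had one fiber-optic bronchoscopic BAL at the assigned post-dose time. The first aliquot was discarded and the last three were pooled. BAL fluid was held on ice and spun at 400 × g for 5 min at 4°C. Pellet cells were counted by hemocytometer, with a differential count on a stained cytocentrifuge preparation.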

The nature of series [3]: Ratio of drug level in epithelial lining fluid to plasma in healthy human at 400 mg, po administered as single dose after 12 hrs.
Series [4] has as its system Homo sapiens. Nature of the series: Toxicity in healthy human assessed as lymphocytes count in bronchoalveolar fluid at […], po administered as single dose after 12 hrs. The class given is organism-based, Lung. Further details: route oral. As to conditions: in vivo. The method, boiled down:
as §1

Series [5] is described as follows: Plasma concentration in healthy human at […], po after 8 hrs. The class given is ADME, organism-based. Also on record: route oral. The method, boiled down:
(§2)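 Healthy nonsmoking Japanese men, 20-45 y, given one oral 400 mg suspension dose. Blood drawn at 0-72 h, spun at 1,600 × g for 10 min at 4°C, plasma kept at −20°C. Drug measured by validated LC/MS/MS, linear 0.005-5 μg/ml. Values are mean ± SD, n = 28. Cmax, Tmax and t1/2,z are model-independent; AUC0-24 by trapezoidal method.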

The nature of series [6]: Plasma concentration in healthy human at […], po after 24 hrs. The class given is ADME, organism-based. Further details: route oral. The method, boiled down: as §2
Series [7] in a line: Ratio of drug level in alveolar macrophages to plasma in healthy human at 400 mg, po administered as single dose after 24 hrs.
Series [8] concerns Homo sapiens. Nature of the series: Toxicity in healthy human assessed as eosinophil count in bronchoalveolar fluid at 400 mg, po administered as single dose after 8 hrs. Conditions: in vivo.
Series [9] in a line: Plasma concentration in healthy human at […], po after 4 hrs. The class given is ADME, organism-based. Also on record: route oral. The method, boiled down:
as §2

A short description of series [10]: Ratio of AUC (0 to 24 hrs) in plasma of healthy human to MIC90 for Streptococcus pneumoniae. The class given is functional.
The subject of series [11] is Homo sapiens. The series can be described thus: Toxicity in healthy human assessed as eosinophil count in bronchoalveolar fluid at 400 mg, po administered as single dose after 12 hrs. As to conditions: in vivo.
A short description of series [12]: AUC (0 to 24 hrs) in alveolar macrophages of healthy human at 400 mg, po administered as single dose by linear trapezoidal method.
Series [13] can be described thus: Plasma concentration in healthy human at […], po after 12 hrs. Also on record: route oral. The class given is ADME, organism-based. The method, boiled down:
as §2

Series [14] is described as follows: AUC (0 to 24 hrs) in plasma of healthy human at 400 mg, po administered as single dose by linear trapezoidal method.
Series [15] can be described thus: Cmax in plasma of healthy human at 400 mg, po administered as single dose.
Series [16] in a line: Ratio of alveolar macrophages AUC (0 to 24 hrs) to plasma AUC (0 to 24 hrs) in healthy human at 400 mg, po administered as single dose.
Series [17] is described as follows: Terminal-phase half-life in epithelial lining fluid of healthy human at 400 mg, po administered as single dose. Conditions: read-out: beta t1/2 (converted).

Consider `CC[C@H]1OC(=O)[C@H](C)C(=O)[C@H](C)[C@@H](O[C@@H]2O[C@H](C)C[C@H](N(C)C)[C@H]2O)[C@@]2(C)C[C@@H](C)/C(=N\C(C)=O)[C@H](C)[C@@H](OC/C(=N\OCc3ccc(-n4cccn4)nc3)CO2)[C@]1(C)O` [MODITHROMYCIN], for which, in series [1], the Kp at 10 h was found to be 23.2. The Activity in the series on Homo sapiens [2] came out at 0%; with Homo sapiens [4], 13.3%; with Homo sapiens [8], 0.3%; in the series on Homo sapiens [11] it was 0.9%. The Kp at 12 h in [3] is 13.8. The concentration at 8 h in [5] was 0.441 µg/mL. Moreover, the concentration at 24 h in series [6] came to 0.315 µg/mL. In [7], the Kp at 24 h was 232. This molecule displayed a concentration at 4 h in series [9] of 0.575 µg/mL. Also, the RatioAUC/MIC in series [10] turned out to be 83.6. Further, the AUC(0-t) at 24 h is 2560 µg·h/mL in [12] and 10.5 µg·h/mL in series [14]. The molecule also yielded a concentration at 12 h in series [13] of 0.424 µg/mL. The molecule also returned a Cmax in series [15] of 0.687 µg/mL. Also, the Kp in series [16] stood at 245. The half-life in series [17] was 14.8 h.

Broadly, the Kp is tissue or fluid exposure divided by exposure in the circulation. Broadly, the AUC(0-t) is exposure summed from dosing to a finite time, without extrapolation to infinity. Low values mean low exposure, high ones high exposure. The Cmax is the peak of the concentration-time curve.
